Experimental data published in ChEMBL document CHEMBL3813596, “Conformational Constraint of the Glycerol Moiety of Lysophosphatidylserine Affords Compounds with Receptor Subtype Selectivity” (J Med Chem, 2016).
Calls of active or inactive are those of the source. The calls are words filed in the database; no cut-off is given here.

Experiments:
[1] = molecular target: Probable G-protein coupled receptor 34 (Mus musculus) (UniProt Q9R1K6); test: Intrinsic activity at mouse GPR34 expressed in HEK293A cells cotransfected with chimeric Galphaq/il after 1.5 hrs by alkaline phosphatase tagged-TGFalpha shedding assay relative to O-(Hydroxy(((2R,3R)-2-(((3-(2-((3-phenoxybenzyl)oxy)phenyl)-propanoyl)oxy)methyl)tetrahydro-2H-pyran-3-yl)oxy)phosphoryl)-L-serine; format: cell-based; details: HEK293-A
Procedure, shortened: (§1)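 It is a dimensionless estimate of agonist activity. The GPR34 assay used HEK293A cells with chimeric Gαq/i1 and a 1.5 h incubation; the P2Y10 assay used HEK293A cells.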

HEK293-A = test: Selectivity ratio of EC50 for mouse P2Y10 receptor expressed in HEK293A cells to EC50 for mouse GPR34 expressed in HEK293A cells; format: cell-based
[2] = molecular target: Probable G-protein coupled receptor 34 (Mus musculus) (UniProt Q9R1K6); test: Agonist activity at mouse GPR34 expressed in HEK293A cells cotransfected with chimeric Galphaq/il assessed as increase in intracellular calcium levels at 1 uM measured after 35 secs by calcium 5 dye based fluorescence microplate reader method in presence of probenecid; format: functional, cell-based; details: HEK293-A
Procedure, shortened: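 HEK293A cells were transfected with mouse GPR34 and Gαq/i1 plasmids, with empty vector plus Gαq/i1 as mock. After 24 h they were seeded in serum-free DMEM at 5 × 10^5 cells/mL for another 24 h. Cells were loaded with Calcium 5 dye for 1 h with 2.5 mM probenecid and given compound at 1 μM or 100 nM near 35 s. Fluorescence was recorded by plate reader, with SD of triplicates.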

[3] = molecular target: Putative P2Y purinoceptor 10 (Mus musculus, UniProt Q8BFU7); test: (§2) Agonist activity at mouse P2Y10 receptor expressed in HEK293A cells after 1.5 hrs by alkaline phosphatase tagged-TGFalpha shedding assay; format: cell-based, HEK293-A
Procedure, shortened: (§3)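 Transient transfection of HEK293 cells with AP-TGFα plus the mouse receptor. For GPR34, HEK293A cells also got a chimeric Gαq/i1 subunit; P2Y10 was run in HEK293A and GPR174 in HEK293FT. Cells were seeded 24 h post-transfection in 5 mM HEPES (pH 7.4) HBSS onto serial 3.2-fold compound dilutions (top final 32 μM or lower, limited by mock-cell signal). Ki16425 was present, and incubation ran 1.5 h.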

[4] = molecular target: Putative P2Y purinoceptor 10 (Mus musculus) (UniProt Q8BFU7); test: as §2; format: cell-based; details: HEK293-A; procedure, shortened: as §3
[5] = molecular target: Probable G-protein coupled receptor 34 (Mus musculus) (UniProt Q9R1K6); test: (§4) Agonist activity at mouse GPR34 expressed in HEK293A cells cotransfected with chimeric Galphaq/il after 1.5 hrs by alkaline phosphatase tagged-TGFalpha shedding assay; format: cell-based; details: HEK293-A
[6] = molecular target: Probable G-protein coupled receptor 34 (Mus musculus, UniProt Q9R1K6); test: as §4; format: cell-based, HEK293-A; details: read-out: EC50
[7] = molecular target: Putative P2Y purinoceptor 10 (Mus musculus) (UniProt Q8BFU7); test: Intrinsic activity at mouse P2Y10 receptor expressed in HEK293A cells after 1.5 hrs by alkaline phosphatase tagged-TGFalpha shedding assay relative to diF-C3-ph-o-O-C11; format: cell-based; details: HEK293-A; procedure, shortened: as §1
[8] = molecular target: Probable G-protein coupled receptor 174 (Mus musculus) (UniProt Q3U507); test: Agonist activity at mouse GPR174 expressed in HEK293FT cells after 1.5 hrs by alkaline phosphatase tagged-TGFalpha shedding assay; format: cell-based; procedure, shortened: as §3
[9] = molecular target: Putative P2Y purinoceptor 10 (Mus musculus) (UniProt Q8BFU7); test: Agonist activity at mouse P2Y10 receptor expressed in rat McA-RH7777 cells assessed as induction of actin stress fiber formation at 100 nM after 30 mins by Alexa fluor 594-labelled phalloidin/DAPI staining based fluorescence microscopy; format: cell-based
Procedure, shortened: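 McA-RH7777 rat hepatoma cells stably expressing mouse P2Y10, or mock-infected, seeded on collagen I at 2.5 × 10^4 cells/well, grown 24 h in 10% FBS DMEM. Serum-starved 1 h in 0.01% BSA DMEM, stimulated 30 min. Fixed in 4% paraformaldehyde, Triton X-100 permeabilised, stained 1 h with Alexa 594-phalloidin (1.5 μg/mL) and DAPI (1 μg/mL). Scored by fluorescence imaging.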

Putative P2Y purinoceptor 10 (Mus musculus), sequence (Q8BFU7 whole entry): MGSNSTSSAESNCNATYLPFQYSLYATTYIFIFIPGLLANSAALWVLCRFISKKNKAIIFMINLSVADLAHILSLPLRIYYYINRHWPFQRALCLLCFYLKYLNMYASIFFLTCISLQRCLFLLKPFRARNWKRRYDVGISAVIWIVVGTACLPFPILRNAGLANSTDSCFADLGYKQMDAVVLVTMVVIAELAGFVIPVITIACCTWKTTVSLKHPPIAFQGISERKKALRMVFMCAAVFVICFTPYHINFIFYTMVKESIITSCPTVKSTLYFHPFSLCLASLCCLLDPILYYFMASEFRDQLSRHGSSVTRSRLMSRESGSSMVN
Putative P2Y purinoceptor 10, sequence (Q8BFU7 whole entry): as above
Probable G-protein coupled receptor 34, sequence (Q9R1K6 whole entry): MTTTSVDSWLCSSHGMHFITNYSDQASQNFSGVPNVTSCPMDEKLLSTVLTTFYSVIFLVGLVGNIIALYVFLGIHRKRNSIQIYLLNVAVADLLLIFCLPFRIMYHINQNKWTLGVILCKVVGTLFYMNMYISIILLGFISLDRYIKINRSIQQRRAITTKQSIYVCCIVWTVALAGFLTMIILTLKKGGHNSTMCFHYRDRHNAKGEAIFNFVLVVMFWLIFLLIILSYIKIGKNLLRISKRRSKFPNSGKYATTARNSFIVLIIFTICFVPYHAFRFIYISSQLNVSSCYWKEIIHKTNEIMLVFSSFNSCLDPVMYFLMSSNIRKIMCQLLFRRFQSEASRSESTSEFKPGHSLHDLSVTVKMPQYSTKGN
Probable G-protein coupled receptor 34 (Mus musculus), sequence (Q9R1K6 whole entry): as above
Probable G-protein coupled receptor 174 (Mus musculus), sequence (Q3U507 whole entry): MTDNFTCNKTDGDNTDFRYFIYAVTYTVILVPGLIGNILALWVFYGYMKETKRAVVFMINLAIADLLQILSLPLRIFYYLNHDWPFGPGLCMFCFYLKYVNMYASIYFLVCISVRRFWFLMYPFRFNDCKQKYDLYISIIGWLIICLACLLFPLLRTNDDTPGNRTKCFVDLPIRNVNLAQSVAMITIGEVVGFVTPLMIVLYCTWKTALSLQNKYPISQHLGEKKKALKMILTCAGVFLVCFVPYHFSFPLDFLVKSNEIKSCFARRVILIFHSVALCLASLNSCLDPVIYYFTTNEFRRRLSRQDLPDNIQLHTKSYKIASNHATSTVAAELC

Intrinsic activity [1] | Activity [2] | EC50 ([3]; read-out: EC50) [nM] | Emax [4] | Emax [5] [%] | EC50 [6] [nM] | Intrinsic activity [7] | Activity [8] | Activity [9] | EC50 ([3]; hek293-a) | Compound | Ratio EC50 (HEK293-A)
0.85 | Active | > 1000 | inactive | 17.7 | 190 | inactive | inactive | inactive | – | N[C@@H](COP(=O)(O)OC[C@H]1OCCC[C@H]1OC(=O)CCc1ccccc1OCc1cccc(Oc2ccccc2)c1)C(=O)O | 100
3.6 | Active | > 1000 | inactive | 15.2 | 36 | inactive | – | – | – | Cc1ccc(Oc2cccc(COc3ccccc3CCC(=O)OC[C@H]3OCCC[C@H]3OP(=O)(O)OC[C@H](N)C(=O)O)c2)cc1 | –
3.8 | Active | > 1000 | inactive | 16.6 | 37 | inactive | – | – | – | N[C@@H](COP(=O)(O)O[C@@H]1CCCO[C@@H]1COC(=O)CCc1ccccc1OCc1cccc(Oc2ccc(Cl)cc2)c1)C(=O)O | –
1.2 | Active | > 1000 | inactive | 15.1 | 120 | inactive | – | – | – | N[C@@H](COP(=O)(O)OC[C@H]1OCCC[C@H]1OC(=O)CCc1ccccc1OCc1cccc(Oc2ccc(Cl)cc2)c1)C(=O)O | –
1.9 | Active | – | – | 16 | 77 | – | – | – | Not Active | Cc1ccc(Oc2cccc(COc3ccccc3CCC(=O)O[C@@H]3CCCO[C@@H]3COP(=O)(O)OC[C@H](N)C(=O)O)c2)cc1 | –
– | Active | > 1000 | inactive | 14.8 | 140 | inactive | inactive | inactive | – | N[C@@H](COP(=O)(O)O[C@@H]1CCCO[C@@H]1COC(=O)CCc1ccccc1OCc1cccc(Oc2ccccc2)c1)C(=O)O | 100
